# Sampled rows, rich in hits. Any-hit rate of the full collection: about 5.8%.
# GASC1 inh: inhibitors of GASC-1 (KDM4C) histone demethylase, primary screen, biochemical, single concentration HTS; Lysine-specific demethylase 4C (Homo sapiens), Q9H3R0; GST-KDM4C 2-372, H3K9me3 peptide, LANCE TR-FRET; inhibition, % at 12.5 µM; actives 0.15% (n = 96,000); AID 720574, 2013;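 active = mean replicate inhibition above about 25%, with at least 55% of replicates also reaching it, limit read from the data, passing the limit was not always enough; inconclusive = only one of those two conditions met; inactive = neither condition met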
#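 reagent = H3K9me3 peptide substrate, Fe(II), 2-oxoglutarate | system = GST-tagged GASC-1 (JMJD2C) catalytic fragment, aa 2-372 | amount = enzyme final amount 10 nM | read-out = Fall in 671/618 emission ratio as inhibition | medium = HEPES buffer, pH 7.5, plus ascorbate | schedule = 30 min reaction, 60 min detection, RT | measured by = LANCE TR-FRET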
# Pf Dd2 growth: P. falciparum Dd2 growth inhibitors, primary screen, SYBR Green fluorescence, single dose replicates. 72 h; hits give low values. activity change, % at 10 µM. actives 2.3% (n = 94,000); in the data active = activity change below about -80%; inconclusive = no clear call, values can overlap the other calls
# IDH1 mut inh: inhibitors of IDH1 R132H reductase, primary screen, biochemical, plate reader, single point | Isocitrate dehydrogenase [NADP] cytoplasmic (Homo sapiens), O75874 | diaphorase/resazurin fluorescence, 60 min | inhibition, % at 10 µM | actives 0.18% (n = 70,000); in the data active = inhibition above about 34%; inconclusive = no clear call, values can overlap the other calls; inactive = below about 11%
# Target sequence (O75874 whole entry R132H): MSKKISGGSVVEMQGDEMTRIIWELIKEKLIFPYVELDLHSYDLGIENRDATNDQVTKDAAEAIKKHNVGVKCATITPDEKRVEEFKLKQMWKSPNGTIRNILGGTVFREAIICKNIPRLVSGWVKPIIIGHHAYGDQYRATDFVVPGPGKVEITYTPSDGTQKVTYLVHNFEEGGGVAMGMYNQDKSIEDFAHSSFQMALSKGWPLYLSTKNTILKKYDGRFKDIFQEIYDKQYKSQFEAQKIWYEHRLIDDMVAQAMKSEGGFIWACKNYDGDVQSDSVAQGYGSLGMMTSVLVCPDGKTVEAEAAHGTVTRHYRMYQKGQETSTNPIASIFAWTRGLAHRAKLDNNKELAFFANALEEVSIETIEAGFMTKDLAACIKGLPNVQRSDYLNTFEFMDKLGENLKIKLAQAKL
# T cruzi growth-1: T. cruzi intracellular proliferation inhibitors, primary screen, cell-based, beta-gal Tulahuen parasites, NIH3T3 host, luminescence | T. cruzi beta-gal in NIH3T3, GalScreen luminescence, 90 h | inhibition, % at 8.34 µM | actives 5.9% (n = 77,000);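 active = mean inhibition above about 93%, with at least 55% of replicates each passing it, limit read from the data, passing the limit was not always enough; inconclusive = only one of those two conditions holds; inactive = neither condition holds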
# T cruzi growth-2: T. cruzi intracellular proliferation inhibitors, confirmation, cell-based, NIH3T3 host, beta-gal parasite, luminescence, cherry-pick. shares compounds with T cruzi growth-1. T. cruzi beta-gal in NIH3T3, GalScreen luminescence, 90 h. inhibition, % at 8.35 µM. actives 72% (n = 5,600). AID 651739, 2012;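 active = mean replicate inhibition above about 95% and at least 55% of replicates individually reaching it, limit read from the data; inconclusive = only one of the two criteria is met; inactive = neither criterion is met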
# T cruzi growth-3: inhibitors of intracellular T. cruzi replication, confirmation, NIH3T3 host cells, beta-gal parasites, cherry-pick, set 2 | actives 21% (n = 5,600) | T. cruzi beta-gal in NIH3T3, GalScreen luminescence, 90 h | inhibition, % at 2.09 µM | shares compounds with T cruzi growth-1;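 active = mean inhibition above about 95%, with at least 55% of replicates also reaching it, limit read from the data; inconclusive = meets just one of the two conditions; inactive = meets neither condition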
# NIH3T3 tox: cytotoxicity in mouse NIH/3T3 fibroblasts, confirmation, cytotoxicity control for T. cruzi proliferation inhibitor project, cell-based, cherry-pick, single point. NIH/3T3 viability, CellTiter-Glo ATP luminescence, 90 h. actives 14% (n = 5,600). AID 651742, 2012. cytotoxicity (signal decrease), % at 8.35 µM. shares compounds with T cruzi growth-1;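 active = mean signal decrease across replicates above about 35% based on untreated-well scatter, with enough replicates individually passing, limit read from the data; inconclusive = no rule stated though some were filed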
# NIH3T3 tox 2: NIH/3T3 fibroblast cytotoxicity, confirmation, cytotoxicity control, cell-based, cherry-pick, single point, set 2; actives 56% (n = 5,600); AID 651744, 2012; inhibition, % at 24.9 µM; shares compounds with T cruzi growth-1; NIH/3T3 viability, CellTiter-Glo ATP luminescence, 90 h;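 active = mean loss of cell viability signal at or above a set limit, and enough replicates individually reaching it; inconclusive = meets only the mean limit or only the replicate share; inactive = meets neither condition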
# Hits are given with their value; – = inactive; ? = inconclusive; · = no result shown.
SMILES,GASC1 inh,Pf Dd2 growth,IDH1 mut inh,T cruzi growth-1,T cruzi growth-2,T cruzi growth-3,NIH3T3 tox,NIH3T3 tox 2
Cc1ccc(-c2ccc([C@H]3[C@H]4CN(C(=O)Nc5ccccc5)CCCCN4[C@H]3CO)cc2)cc1,–,–,·,109,107,–,–,91
CN(C)C(=O)c1ccc(-c2ccc([C@H]3[C@@H](CO)N4CCCCN(C(=O)C5CCCC5)C[C@@H]34)cc2)cc1,·,–,·,?,110,–,–,–
C[C@H]1CN([C@@H](C)CO)C(=O)c2ccccc2-c2ccccc2CO[C@@H]1CN(C)Cc1ccc(C(F)(F)F)cc1,–,–,·,·,·,·,·,·
C[C@@H]1CN([C@H](C)CO)S(=O)(=O)c2ccc(C3=CCCCC3)cc2O[C@@H]1CN(C)Cc1ccccc1,–,–,–,125.0,96.8,102.1,–,104.9
C[C@H](CO)N1C[C@H](C)[C@H](CN(C)C(=O)Cc2ccccn2)Oc2cc(C#Cc3ccccc3)ccc2S1(=O)=O,–,-85.1,–,103.8,101.3,–,–,–
CC(=O)N(C)C[C@H]1Oc2cc(C#CC3CCCCC3)ccc2S(=O)(=O)N([C@@H](C)CO)C[C@@H]1C,–,–,·,?,107.5,–,–,56.4
C[C@H]1CN([C@@H](C)CO)C(=O)c2cccc(NC(=O)c3nc4ccccc4s3)c2O[C@H]1CN(C)Cc1ccccc1,–,–,·,–,·,·,·,·
C[C@H]1CN([C@@H](C)CO)S(=O)(=O)c2ccc(-c3ccccc3)cc2O[C@@H]1CN(C)S(=O)(=O)c1ccccc1F,–,–,–,91,99,–,37,38
C[C@H](CO)N1C[C@H](C)[C@H](CN(C)C(=O)Nc2ccc(F)cc2)Oc2ccc(NS(C)(=O)=O)cc2CC1=O,–,–,·,–,·,·,·,·
O=C(Nc1ccc(Cl)cc1)N[C@@H]1CC[C@H](CCn2cc(-c3ccccc3F)nn2)O[C@H]1CO,–,–,–,–,·,·,·,·
CCCC#Cc1ccc([C@H]2[C@H](CO)N3CCCCN(S(=O)(=O)c4ccccc4C)C[C@@H]23)cc1,–,–,·,96,–,99,?,103
COc1ccccc1-c1ccc2c(c1)[C@H]1[C@H](CCN1C(=O)C1CCCC1)[C@H](CO)N2,·,–,·,·,·,·,·,·
CCCCCCC/C=N/NC(=O)CCCCC(=O)NO,·,·,–,·,·,·,·,·
C[C@@H]1CCCCO[C@@H](CN(C)C(=O)CCC(F)(F)F)[C@H](C)CN([C@@H](C)CO)C(=O)c2cc(N(C)C)ccc2O1,–,–,–,?,–,–,–,–
COc1ccc(S(=O)(=O)Nc2ccc3c(c2)C(=O)N([C@@H](C)CO)C[C@@H](C)[C@H](CN(C)C(=O)Nc2cccc4ccccc24)OCCCC[C@@H](C)O3)cc1,–,–,–,–,·,·,·,·
COc1ccc(S(=O)(=O)N(C)C[C@H]2Oc3cc(C#CC4CC4)ccc3S(=O)(=O)N([C@H](C)CO)C[C@@H]2C)cc1,–,–,·,106,103,–,–,50
COCC#Cc1ccc([C@H]2[C@@H](CO)N3CCCCN(S(=O)(=O)c4ccccc4C)C[C@H]23)cc1,–,–,·,98,98,–,–,107
COCC(=O)Nc1ccc2c(c1)OC[C@@H](C)N(CCc1ccccc1)C[C@@H](C)[C@H](OC)CN(C)C2=O,–,–,–,–,·,·,·,·
COc1ccc2c3c([nH]c2c1)[C@@H](CO)N(Cc1ccccc1F)CC31CN(C(=O)C2CCOCC2)C1,·,–,·,·,·,·,·,·
COc1ccc(C#Cc2ccc3c(c2)[C@H]2[C@H](CCN2C(=O)C2CCC2)[C@H](CO)N3)cc1,–,?,·,·,·,·,·,·
C[C@H](CO)N1C[C@H](C)[C@@H](CN(C)Cc2ccccc2)Oc2cc(C3=CCCCC3)ccc2S1(=O)=O,–,–,–,115.6,100.5,101.1,45.5,105.0
C[C@@H]1CN([C@@H](C)CO)C(=O)c2cc(C#Cc3ccccn3)cnc2O[C@H]1CN(C)Cc1ccccc1,–,–,–,128,105,–,–,–
Cc1cccc(-c2ccc([C@H]3[C@@H](CO)N4CCCCN(S(=O)(=O)c5cccc(C)c5)C[C@H]34)cc2)c1,–,-85,·,100,–,106,50,103
O=C(N/N=C/c1c[nH]c2ccccc12)c1ccccn1,·,·,–,·,·,·,·,·
CCCC#Cc1ccc([C@@H]2[C@H]3CN(S(=O)(=O)CC)CCCCN3[C@H]2CO)cc1,–,–,·,–,·,·,·,·
SMILES,GASC1 inh,Pf Dd2 growth,IDH1 mut inh,T cruzi growth-1,T cruzi growth-2,T cruzi growth-3,NIH3T3 tox,NIH3T3 tox 2
C[C@@H]1CN([C@H](C)CO)C(=O)c2cc(NC(=O)Nc3ccc4c(c3)OCO4)ccc2O[C@@H](C)CCCCO[C@@H]1CN(C)C(=O)C1CCCCC1,–,–,–,–,·,·,·,·
C[C@H]1CN([C@@H](C)CO)C(=O)c2cccc(NS(=O)(=O)c3cn(C)cn3)c2O[C@H]1CN(C)S(=O)(=O)c1ccc(Cl)cc1,–,–,·,–,·,·,·,·
C[C@H](CO)N1C[C@H](C)[C@@H](CN(C)Cc2ccc(Oc3ccccc3)cc2)Oc2c(NC(=O)Nc3ccc4c(c3)OCO4)cccc2C1=O,–,–,·,?,109.4,–,–,–
C[C@@H]1CCCCO[C@H](CN(C)Cc2ccc3c(c2)OCO3)[C@@H](C)CN([C@@H](C)CO)C(=O)c2cc(NC(=O)NC3CCCCC3)ccc2O1,–,·,–,–,·,·,·,·
C[C@@H]1CN([C@H](C)CO)S(=O)(=O)c2ccc(C#Cc3ccccc3)cc2O[C@H]1CN(C)C(=O)Cc1ccccn1,–,?,–,?,100.0,–,–,84.8
C[C@@H]1CN([C@@H](C)CO)C(=O)c2cc(NC(=O)Cc3ccccc3)ccc2O[C@H]1CN(C)Cc1ccc(Oc2ccccc2)cc1,–,–,·,–,·,·,·,·
COc1ccccc1C#Cc1ccc([C@@H]2[C@@H](CO)N3CCCCN(C(=O)C4CCCC4)C[C@H]23)cc1,·,–,·,111.9,103.3,–,–,106.0
COc1ccc(NC(=O)N[C@H]2CC[C@H](CCNS(=O)(=O)c3ccccc3F)O[C@H]2CO)cc1,–,–,–,–,·,·,·,·
Cc1ccc(-c2cnc3c(c2)C(=O)N([C@H](C)CO)C[C@H](C)[C@@H](CN(C)C(=O)Cc2ccccc2)O3)cc1,–,–,·,–,·,·,·,·
C[C@H]1CN([C@@H](C)CO)S(=O)(=O)c2ccc(C3=CCCC3)cc2O[C@H]1CN(C)Cc1ccccc1,–,–,–,97,96,–,?,107

# Compound activity deposited in PubChem BioAssay by Broad Institute.
